Measured values: ChEMBL document CHEMBL3286272, “Synthesis, biological, and biophysical studies of DAG-indololactones designed as selective activators of RasGRP” (Bioorg Med Chem, 2014)
Calls of active or inactive are those of the source. The calls are words filed in the database; no cut-off is given here.

Assays:
[1] = species on record: Homo sapiens; assay: Selectivity ratio of Ki for recombinant human PKC-epsilon to Ki for recombinant human GFP-tagged RasGRP3
[2] = biological target: T1, Ras guanyl-releasing protein 3 (Homo sapiens) (UniProt Q8IV61); assay: Activation of RasGRP3 (unknown origin) overexpressed in HEK293 cells assessed as ERK1/2 phosphorylation at 1 to 10 uM after 30 mins by Western blot analysis; type: cell-based
T1 sequence (whole entry): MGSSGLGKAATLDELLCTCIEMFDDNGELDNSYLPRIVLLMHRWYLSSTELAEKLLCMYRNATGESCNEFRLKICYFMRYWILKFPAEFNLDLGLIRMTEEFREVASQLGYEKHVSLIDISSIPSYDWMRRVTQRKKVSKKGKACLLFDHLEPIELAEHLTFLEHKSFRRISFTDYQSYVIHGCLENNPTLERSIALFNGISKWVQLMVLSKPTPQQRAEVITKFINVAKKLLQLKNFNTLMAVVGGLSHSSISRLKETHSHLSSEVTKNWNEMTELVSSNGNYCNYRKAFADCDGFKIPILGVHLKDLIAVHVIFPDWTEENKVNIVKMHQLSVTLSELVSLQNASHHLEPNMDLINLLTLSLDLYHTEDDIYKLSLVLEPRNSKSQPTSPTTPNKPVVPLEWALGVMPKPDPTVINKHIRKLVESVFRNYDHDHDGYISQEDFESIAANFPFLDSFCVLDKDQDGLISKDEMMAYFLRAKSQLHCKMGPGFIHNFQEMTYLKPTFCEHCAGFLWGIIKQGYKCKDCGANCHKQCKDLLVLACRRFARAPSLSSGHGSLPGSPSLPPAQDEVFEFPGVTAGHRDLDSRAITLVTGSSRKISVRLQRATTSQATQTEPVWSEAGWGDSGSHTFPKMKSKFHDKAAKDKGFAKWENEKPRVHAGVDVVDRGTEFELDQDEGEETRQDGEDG

[3] = biological target: T1, Ras guanyl-releasing protein 3 (Homo sapiens); assay: Activation of RasGRP3 in human Ramos cells assessed as ERK1/2 phosphorylation at 10000 nM after 30 mins by Western blot analysis; type: cell-based
How it was run: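 Ramos cells in RPMI-1640 with 10% FBS and 1% L-glutamine, plated at 300,000 cells/ml, were exposed after 24 h to 0.01, 0.1, 1 and 10 μM compound for 30 min. Lysates were made in PBS with 0.5% Triton X-100 and sonicated. 7.5 μg protein was run on 10% Tris-glycine gels, blotted to nitrocellulose, probed overnight with phospho-specific primary antibodies and detected by ECL.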

[4] = biological target: Protein kinase C delta type (Homo sapiens) (UniProt Q05655); assay: Binding affinity to recombinant human GFP-tagged PKC-delta expressed in human LNCAP cells assessed as induction of protein translocation from plasma membrane to internal membrane at 10000 nM after 2 to 10 mins by confocal microscopic analysis; type: cell-based
How it was run: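 LNCaP cells were transiently transfected with human GFP-PKCδ or GFP-RasGRP3 and imaged 24 h later by live confocal microscopy (488 nm excitation) every 30 s for 30 min after 10 μM ligand. Distribution was assessed from representative images. n = 3–6.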

[5] = biological target: T2, Protein kinase C alpha type (Homo sapiens, UniProt P17252); assay: Binding affinity to recombinant human GFP-tagged PKC-alpha expressed in CHOK1 cells assessed as induction of protein translocation from plasma membrane to internal membrane at 10000 nM after 5 to 15 mins by confocal microscopic analysis; type: cell-based; conditions: CHO-K1
How it was run: (§1)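 CHO-K1 cells were transiently transfected with human GFP-PKCα and imaged live by confocal microscopy 24 h later (488 nm excitation, 500–530 nm emission) every 30 s for 30 min after 10 μM ligand. Membrane/cytoplasm intensity ratio from 4 μm2 regions was normalized to time 0. n = 3–6.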

[6] = biological target: T2, Protein kinase C alpha type; assay: Binding affinity to recombinant human GFP-tagged PKC-alpha expressed in CHOK1 cells assessed as induction of protein translocation from plasma membrane to internal membrane at 10000 nM after 2 to 5 mins by confocal microscopic analysis; type: cell-based; conditions: CHO-K1; how it was run: as §1

Sequence of Protein kinase C delta type (Homo sapiens) (Q05655 whole entry, looked up): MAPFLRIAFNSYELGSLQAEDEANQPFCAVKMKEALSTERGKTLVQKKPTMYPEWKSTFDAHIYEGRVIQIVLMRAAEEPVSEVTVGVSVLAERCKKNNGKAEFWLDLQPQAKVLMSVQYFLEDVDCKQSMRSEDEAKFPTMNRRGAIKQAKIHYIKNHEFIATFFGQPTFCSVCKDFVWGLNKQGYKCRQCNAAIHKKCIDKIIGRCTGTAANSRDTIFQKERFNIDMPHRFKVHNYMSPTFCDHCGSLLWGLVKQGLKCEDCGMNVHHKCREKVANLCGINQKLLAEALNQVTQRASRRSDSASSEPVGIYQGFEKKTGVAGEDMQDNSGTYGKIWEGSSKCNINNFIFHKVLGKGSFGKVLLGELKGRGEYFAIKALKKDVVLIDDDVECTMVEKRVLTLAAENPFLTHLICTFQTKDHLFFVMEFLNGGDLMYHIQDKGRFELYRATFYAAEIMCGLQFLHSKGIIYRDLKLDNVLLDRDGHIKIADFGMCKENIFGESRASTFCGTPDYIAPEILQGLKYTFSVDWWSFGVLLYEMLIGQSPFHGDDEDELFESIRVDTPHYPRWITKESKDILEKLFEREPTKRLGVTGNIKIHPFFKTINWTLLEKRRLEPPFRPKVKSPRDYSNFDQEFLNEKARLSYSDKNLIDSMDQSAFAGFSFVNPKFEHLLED

Structure (SMILES): CCCC(CCC)C(=O)OCC1(CO)C/C(=C\c2cn(C)c3ccccc23)C(=O)O1 (configuration not stated)
- Ratio Ki [1]: 64
- Activity [2]: Active
- Activity [3]: Active
- Activity [4]: Active
- Activity [5]: Active

Structure (SMILES): CCCC(CCC)C(=O)OCC1(CO)C/C(=C\c2ccc3ccn(C)c3c2)C(=O)O1 (configuration not stated)
- Ratio Ki [1]: 6.6
- Activity [3]: Active
- Activity [4]: Active
- Activity [6]: Active
- Activity [5]: Active

Structure (SMILES): CCCC(CCC)C(=O)OCC1(CO)C/C(=C\c2cccc3c2ccn3C)C(=O)O1 (configuration not stated)
- Ratio Ki [1]: 9
- Activity [3]: Active
- Activity [4]: Active
- Activity [5]: Active

Structure (SMILES): CCCC(CCC)C(=O)OCC1(CO)C/C(=C\c2cccc3ccn(C)c23)C(=O)O1 (configuration not stated)
- Ratio Ki [1]: 11
- Activity [3]: Active
- Activity [4]: Active
- Activity [5]: Active

Structure (SMILES): CCCC(CCC)C(=O)OCC1(CO)C/C(=C\c2ccc3c(ccn3C)c2)C(=O)O1 (configuration not stated)
- Ratio Ki [1]: 6.4
- Activity [3]: Active
- Activity [4]: Active
- Activity [5]: Active
